Laboratory results as given in ChEMBL document CHEMBL2413035, “Synthesis and biological activity of benzo-fused 7-deazaadenosine analogues. 5- and 6-substituted 4-amino- or 4-alkylpyrimido[4,5-b]indole ribonucleosides” (Bioorg Med Chem, 2013).
Calls of active or inactive are those of the source. The calls are words filed in the database; no cut-off is given here.

How the values were obtained:
[1] = Cytotoxicity against human […] cells infected with HCV 2A; assay type: cell-based
[2] = Cytotoxicity against human […] cells infected with HCV 1B; assay type: cell-based
Hepatitis C virus [3] = test: Antiviral activity against HCV 2A infected in […] cells; assay type: functional, organism-based, Hepacivirus hominis; conditions: genotype 2a
[4] = Cytotoxicity against human […] cells infected with HCV 1A; assay type: cell-based
HL-60 = test: Cytotoxicity against human HL60 cells after 3 days by XTT assay; assay type: functional, cell-based; conditions: for IC50: HL-60, 72 h
Procedure, shortened: (§1)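 ATCC lines HL60, HeLa S3, CCRF-CEM and HepG2 exposed to compound for 3 days. Viability read by metabolic XTT tetrazolium reduction.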

HeLa S3 = test: (§2) Cytotoxicity against human HeLaS3 cells after 3 days by XTT assay; assay type: functional, cell-based; procedure, shortened: as §1
CCRF-CEM = test: Cytotoxicity against human CCRF-CEM cells after 3 days by XTT assay; assay type: functional, cell-based; conditions: for IC50: 72 h; procedure, shortened: as §1
HepG2 = test: Cytotoxicity against human HepG2 cells after 3 days by XTT assay; assay type: functional, cell-based; conditions: for IC50: HepG2, 72 h; procedure, shortened: as §1
Hepatitis C virus [5] = test: Antiviral activity against HCV 1A infected in […] cells; assay type: functional, organism-based, Hepacivirus hominis; conditions: subtype 1a
Hepatitis C virus [6] = test: Antiviral activity against HCV 1B infected in […] cells; assay type: functional, organism-based, Hepacivirus hominis; conditions: genotype 1b
[7] = Selectivity index, ratio of CC50 for african green monkey Vero cells to EC50 for Dengue virus 2 infected in Vero cells; assay type: toxicity, cell-based; conditions: read-out: Ratio CC50/EC50
[8] = Cytotoxicity against african green monkey Vero cells after 48 hrs by XTT assay; assay type: cell-based; conditions: chlorocebus sabaeus
Procedure, shortened: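 Vero monolayers incubated with serial compound dilutions for 48 h. XTT added for 4 h, and formazan quantified spectrophotometrically. CC50, the 50% cytotoxic concentration, derived by nonlinear regression.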

dengue virus type 2 = test: Antiviral activity against Dengue virus 2 infected in Vero cells after 3 days by fluorescence microscopy; assay type: functional, organism-based; conditions: 72 h
Procedure, shortened: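 Vero cells, 20,000/well, seeded the day before in DMEM with L-glutamine, 2% FBS and penicillin/streptomycin. Two-fold serial compound dilutions added in triplicate; DENV-2 added 1 h later at MOI 0.3 IU/cell. Incubated 3 days at 37 °C, 5% CO2. Cells fixed and permeabilized, then stained with DENV-2-specific antibody and Cy3 anti-mouse IgG. Imaged by fluorescence microscopy; EC50 by nonlinear regression.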

[9] = as §2; assay type: functional, cell-based; conditions: HeLa S3, 72 h; procedure, shortened: as §1

SMILES	CC50 [1] [µM]	CC50 [2] [µM]	EC50 (Hepatitis C virus [3]) [µM]	CC50 [4] [µM]	Activity (HL-60)	Activity (HeLa S3)	Activity (CCRF-CEM)	Activity (HepG2)	EC50 (Hepatitis C virus [5]) [µM]	EC50 (Hepatitis C virus [6]) [µM]	selectivity ratio [7]	CC50 at 48 h [8] [µM]	EC50 (dengue virus type 2) [µM]	IC50 (HL-60) [µM]	IC50 [9] [µM]	IC50 (CCRF-CEM) [µM]	IC50 (HepG2) [µM]
CN(C)c1ncnc2c1c1ccccc1n2[C@@H]1O[C@H](CO)[C@@H](O)[C@H]1O	> 44	> 44	> 44	> 44	inactive	inactive	inactive	inactive	21.3	7.07	–	–	–	–	–	–	–
OC[C@H]1O[C@@H](n2c3ccccc3c3c(C4CC4)ncnc32)[C@H](O)[C@@H]1O	–	–	–	–	inactive	inactive	inactive	inactive	–	–	–	–	–	–	–	–	–
Nc1ncnc2c1c1cc(-c3cccs3)ccc1n2[C@@H]1O[C@H](CO)[C@@H](O)[C@H]1O	> 44	> 44	24.9	18.1	inactive	inactive	inactive	inactive	10	8.75	–	–	–	–	–	–	–
Nc1ncnc2c1c1ccccc1n2[C@@H]1O[C@H](CO)[C@@H](O)[C@H]1O	> 44	> 44	> 44	> 44	inactive	inactive	inactive	inactive	30.6	11.1	1.1	43.5	39.6	–	–	–	–
Cc1ncnc2c1c1ccccc1n2[C@@H]1O[C@H](CO)[C@@H](O)[C@H]1O	> 44	> 44	> 44	> 44	–	–	–	–	0.56	0.34	–	–	–	54	11	82	15
C[n+]1cnc2c(c1N)c1ccccc1n2[C@@H]1O[C@H](CO)[C@@H](O)[C@H]1O	–	–	–	–	inactive	inactive	inactive	inactive	–	–	–	–	–	–	–	–	–
Nc1ncnc2c1c1c(-c3ccccc3)cccc1n2[C@@H]1O[C@H](CO)[C@@H](O)[C@H]1O	–	–	–	–	inactive	inactive	inactive	inactive	–	–	–	–	–	–	–	–	–
Nc1ncnc2c1c1c(Cl)cccc1n2[C@@H]1O[C@H](CO)[C@@H](O)[C@H]1O	1.66	1.71	1.28	1.16	–	–	–	–	0.53	0.32	1.3	1.14	0.85	17	21	12	21
Nc1ncnc2c1c1cc(-c3ccsc3)ccc1n2[C@@H]1O[C@H](CO)[C@@H](O)[C@H]1O	30.2	25.6	13.8	17.3	inactive	inactive	inactive	inactive	10.1	7.38	2.5	46.3	18.8	–	–	–	–
Nc1ncnc2c1c1c(-c3ccco3)cccc1n2[C@@H]1O[C@H](CO)[C@@H](O)[C@H]1O	–	–	–	–	inactive	inactive	inactive	inactive	–	–	–	–	–	–	–	–	–
Nc1ncnc2c1c1cc(-c3ccoc3)ccc1n2[C@@H]1O[C@H](CO)[C@@H](O)[C@H]1O	–	–	–	–	inactive	inactive	inactive	inactive	–	–	–	–	–	–	–	–	–
Nc1ncnc2c1c1cc(-c3cc4ccccc4o3)ccc1n2[C@@H]1O[C@H](CO)[C@@H](O)[C@H]1O	18	28	8.77	14.5	–	–	–	–	6.13	4.83	> 6.5	> 100	15.4	87	93	32	60
CCCCc1cccc2c1c1c(N)ncnc1n2[C@@H]1O[C@H](CO)[C@@H](O)[C@H]1O	> 44	> 44	> 44	> 44	inactive	inactive	inactive	inactive	> 44	8.81	4.3	62.9	14.8	–	–	–	–
Nc1ncnc2c1c1cc(-c3ccco3)ccc1n2[C@@H]1O[C@H](CO)[C@@H](O)[C@H]1O	–	–	–	–	inactive	inactive	inactive	inactive	–	–	–	–	–	–	–	–	–
Nc1ncnc2c1c1c(-c3ccsc3)cccc1n2[C@@H]1O[C@H](CO)[C@@H](O)[C@H]1O	–	–	–	–	inactive	inactive	inactive	inactive	–	–	–	–	–	–	–	–	–
Nc1ncnc2c1c1cc(-c3ccccc3)ccc1n2[C@@H]1O[C@H](CO)[C@@H](O)[C@H]1O	–	–	–	–	inactive	inactive	inactive	inactive	–	–	–	–	–	–	–	–	–
Nc1ncnc2c1c1cc(Cl)ccc1n2[C@@H]1O[C@H](CO)[C@@H](O)[C@H]1O	–	–	–	–	inactive	inactive	inactive	inactive	–	–	–	–	–	–	–	–	–
